The values below come from ChEMBL document CHEMBL5661979, “Pharmacological inhibition of BMK1 suppresses tumor growth through promyelocytic leukemia protein” (Cancer Cell, 2010).

Some results are limits rather than exact numbers.

Data set [1] concerns the target AMPK alpha1/alpha2 (Homo sapiens, UniProt P54646+Q13131). The data set can be described thus: Inhibition of AMPKalpha1/2 in human HeLa cells lysate at 50 uM pre incubated for 15 mins followed by ATP acyl phosphate probe addition and measured after 10 mins by LC-MS/MS analysis relative to control. The note with it: time 25.0 min. Format: subcellular. The gist of the method: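 HeLa cell lysates (5 mg/mL total protein) were preincubated with inhibitor at 0, 0.8, 2, 10 or 50 μM for 15 min. ATP or ADP acylphosphate probe was then added (5 μM final) for 10 min, and reactions were stopped with urea. Up to four fragment ions per kinase probe-peptide were quantified by targeted MS. % inhibition was taken relative to untreated lysate. Run in duplicate.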

The target of data set [2] is T1, Dual specificity mitogen-activated protein kinase kinase 7 (Homo sapiens) (UniProt O14733).
T1 sequence (whole entry): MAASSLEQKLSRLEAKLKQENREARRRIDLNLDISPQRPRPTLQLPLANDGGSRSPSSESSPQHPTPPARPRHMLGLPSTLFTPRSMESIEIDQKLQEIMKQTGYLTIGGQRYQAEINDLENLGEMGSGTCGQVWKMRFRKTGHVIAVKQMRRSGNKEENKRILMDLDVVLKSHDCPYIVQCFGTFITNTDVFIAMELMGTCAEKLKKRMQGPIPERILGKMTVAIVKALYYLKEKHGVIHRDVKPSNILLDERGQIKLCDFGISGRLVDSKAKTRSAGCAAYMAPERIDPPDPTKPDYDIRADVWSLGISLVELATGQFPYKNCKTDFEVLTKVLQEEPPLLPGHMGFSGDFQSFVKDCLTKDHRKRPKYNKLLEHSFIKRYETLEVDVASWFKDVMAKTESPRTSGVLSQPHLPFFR
Kind of data set: Inhibition of MAP2K7 in human HeLa cells lysate at 2 uM pre incubated for 15 mins followed by ADP acyl phosphate probe addition and measured after 10 mins by LC-MS/MS analysis relative to control. Format: subcellular. The note with it: time 25.0 min.

The target in data set [3] is T2, Non-receptor tyrosine-protein kinase TNK1 (Homo sapiens) (UniProt Q13470).
T2 sequence (whole entry): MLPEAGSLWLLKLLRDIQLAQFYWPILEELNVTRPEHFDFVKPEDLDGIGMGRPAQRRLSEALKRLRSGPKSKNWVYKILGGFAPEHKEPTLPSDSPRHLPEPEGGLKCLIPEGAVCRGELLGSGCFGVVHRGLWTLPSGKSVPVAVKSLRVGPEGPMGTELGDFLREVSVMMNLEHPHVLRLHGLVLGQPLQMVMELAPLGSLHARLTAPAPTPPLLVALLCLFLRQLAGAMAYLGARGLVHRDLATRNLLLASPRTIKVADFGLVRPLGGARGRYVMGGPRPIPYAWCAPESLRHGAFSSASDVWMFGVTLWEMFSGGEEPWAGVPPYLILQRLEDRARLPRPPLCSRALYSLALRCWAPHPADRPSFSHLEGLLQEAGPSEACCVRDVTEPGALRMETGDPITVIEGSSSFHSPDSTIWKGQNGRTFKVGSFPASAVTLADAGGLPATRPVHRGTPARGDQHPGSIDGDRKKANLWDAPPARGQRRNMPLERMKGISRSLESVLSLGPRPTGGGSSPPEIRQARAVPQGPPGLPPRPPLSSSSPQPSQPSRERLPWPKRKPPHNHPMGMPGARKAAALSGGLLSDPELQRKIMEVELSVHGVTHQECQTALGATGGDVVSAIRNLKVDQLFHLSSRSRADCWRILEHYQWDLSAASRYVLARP
The data set can be described thus: Inhibition of TNK1 in human HeLa cells lysate at 50 uM pre incubated for 15 mins followed by ADP acyl phosphate probe addition and measured after 10 mins by LC-MS/MS analysis relative to control. The following applies: time 25.0 min. Format: subcellular.

For data set [4], the target named is Mitogen-activated protein kinase kinase kinase 11 (Homo sapiens, UniProt Q16584). Kind of data set: Inhibition of MLK3 in human HeLa cells lysate at 2 uM pre incubated for 15 mins followed by ATP acyl phosphate probe addition and measured after 10 mins by LC-MS/MS analysis relative to control. The following applies: time 25.0 min. Format: subcellular.
Data set [5] can be described thus: Inhibition of SRPK1/2 in human HeLa cells lysate at 50 uM pre incubated for 15 mins followed by ADP acyl phosphate probe addition and measured after 10 mins by LC-MS/MS analysis relative to control. The note with it: 25 min, condition cancer.
Data set [6] has as its target Ribosomal protein S6 kinase alpha-3 (Homo sapiens, UniProt P51812). The data set can be described thus: Inhibition of RSK2 domain 1 in human HeLa cells lysate at 50 uM pre incubated for 15 mins followed by ADP acyl phosphate probe addition and measured after 10 mins by LC-MS/MS analysis relative to control. The format is subcellular. The note with it: time 25.0 min.

Data set [7] has as its target Calcium/calmodulin-dependent protein kinase kinase 1 (Homo sapiens, UniProt Q8N5S9). Kind of data set: Inhibition of CAMKK1 in human HeLa cells lysate at 50 uM pre incubated for 15 mins followed by ADP acyl phosphate probe addition and measured after 10 mins by LC-MS/MS analysis relative to control. The format is subcellular. The note with it: time 25.0 min. The essentials: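 KiNativ profiling in HeLa lysate (5 mg/mL total protein). Lysate incubated 15 min with inhibitor at 50, 10, 2, 0.8 or 0 μM. ATP or ADP acylphosphate probe then added (5 μM final) and reacted 10 min. Reaction stopped with urea and analysed by targeted MS, using up to four fragment ions per kinase peptide-probe conjugate. % inhibition taken against untreated lysate. Run in duplicate.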

Data set [8] concerns the target Hepatocyte growth factor receptor (Homo sapiens, UniProt P08581). The data set can be described thus: Inhibition of MET in human HeLa cells lysate at 2 uM pre incubated for 15 mins followed by ATP acyl phosphate probe addition and measured after 10 mins by LC-MS/MS analysis relative to control. The note with it: time 25.0 min. Format: subcellular.
Data set [9] is described as follows: MRT in Sprague-Dawley rat at 1 mg/kg, iv measured up to 8 hrs by LC-MS/MS analysis. The format is ADME, organism-based. The note with it: in vivo.
Data set [10] addresses MAP/microtubule affinity-regulating kinase 3 (Homo sapiens, UniProt P27448). Kind of data set: Inhibition of MARK3 in human HeLa cells lysate at 10 uM pre incubated for 15 mins followed by ATP acyl phosphate probe addition and measured after 10 mins by LC-MS/MS analysis relative to control. Format: subcellular. The note with it: time 25.0 min.
Data set [11] deals with Serine/threonine-protein kinase 38-like (Homo sapiens, UniProt Q9Y2H1). The data set can be described thus: Inhibition of NDR2 in human HeLa cells lysate pre incubated for 15 mins followed by ADP acyl phosphate probe addition and measured after 10 mins by LC-MS/MS analysis. The format is subcellular.
For data set [12], the target named is Calcium/calmodulin-dependent protein kinase type II subunit delta (Homo sapiens, UniProt Q13557). The data set can be described thus: Inhibition of CAMK2d in human HeLa cells lysate at 10 uM pre incubated for 15 mins followed by ATP acyl phosphate probe addition and measured after 10 mins by LC-MS/MS analysis relative to control. The format is subcellular. The note with it: time 25.0 min. The essentials:
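KiNativ-type profiling in HeLa lysate (5 mg/mL total protein). Lysate preincubated 15 min with inhibitor at 50, 10, 2, 0.8 or 0 μM, then ATP or ADP acylphosphate probe added (5 μM final) for 10 min. Reaction stopped with urea and analysed by targeted MS, using up to four fragment ions per kinase peptide-probe conjugate. % inhibition calculated against untreated lysate. Duplicate reactions.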

Chain of Calcium/calmodulin-dependent protein kinase kinase 1 (Q8N5S9 whole entry, looked up, the tested form may be a part): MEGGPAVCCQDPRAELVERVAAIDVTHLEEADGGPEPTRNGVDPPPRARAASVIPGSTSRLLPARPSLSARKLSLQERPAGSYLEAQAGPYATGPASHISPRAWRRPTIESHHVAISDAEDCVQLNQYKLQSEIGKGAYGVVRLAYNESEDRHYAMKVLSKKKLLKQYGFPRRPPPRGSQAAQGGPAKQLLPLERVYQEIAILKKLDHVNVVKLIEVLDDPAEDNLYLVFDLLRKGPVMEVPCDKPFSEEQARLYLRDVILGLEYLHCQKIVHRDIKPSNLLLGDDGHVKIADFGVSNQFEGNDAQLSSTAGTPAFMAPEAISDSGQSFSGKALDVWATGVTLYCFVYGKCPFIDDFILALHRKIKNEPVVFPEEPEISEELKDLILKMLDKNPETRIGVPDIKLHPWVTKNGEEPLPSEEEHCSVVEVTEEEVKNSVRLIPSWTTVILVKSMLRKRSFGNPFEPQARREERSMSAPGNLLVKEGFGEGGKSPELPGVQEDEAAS
Chain of MAP/microtubule affinity-regulating kinase 3 (P27448 whole entry, looked up): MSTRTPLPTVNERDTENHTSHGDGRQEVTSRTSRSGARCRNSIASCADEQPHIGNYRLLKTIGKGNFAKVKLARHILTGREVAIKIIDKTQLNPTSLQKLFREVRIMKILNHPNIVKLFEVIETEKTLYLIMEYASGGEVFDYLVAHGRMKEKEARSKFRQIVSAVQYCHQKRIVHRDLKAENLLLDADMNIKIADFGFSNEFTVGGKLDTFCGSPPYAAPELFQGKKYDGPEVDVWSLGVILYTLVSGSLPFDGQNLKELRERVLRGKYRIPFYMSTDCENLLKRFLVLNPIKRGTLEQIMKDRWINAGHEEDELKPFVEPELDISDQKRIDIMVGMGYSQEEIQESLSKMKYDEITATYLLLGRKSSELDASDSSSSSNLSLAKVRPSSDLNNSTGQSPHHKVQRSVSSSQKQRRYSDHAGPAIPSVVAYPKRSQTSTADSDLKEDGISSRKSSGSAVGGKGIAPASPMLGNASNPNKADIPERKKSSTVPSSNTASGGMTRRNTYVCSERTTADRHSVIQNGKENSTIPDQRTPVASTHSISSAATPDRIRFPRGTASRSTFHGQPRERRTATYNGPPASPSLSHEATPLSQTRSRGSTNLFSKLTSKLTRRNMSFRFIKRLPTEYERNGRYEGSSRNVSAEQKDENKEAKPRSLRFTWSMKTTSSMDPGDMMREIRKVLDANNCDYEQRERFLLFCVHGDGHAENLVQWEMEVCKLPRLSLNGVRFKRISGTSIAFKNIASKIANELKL
Chain of Ribosomal protein S6 kinase alpha-3 (P51812 whole entry, the tested form may be a part): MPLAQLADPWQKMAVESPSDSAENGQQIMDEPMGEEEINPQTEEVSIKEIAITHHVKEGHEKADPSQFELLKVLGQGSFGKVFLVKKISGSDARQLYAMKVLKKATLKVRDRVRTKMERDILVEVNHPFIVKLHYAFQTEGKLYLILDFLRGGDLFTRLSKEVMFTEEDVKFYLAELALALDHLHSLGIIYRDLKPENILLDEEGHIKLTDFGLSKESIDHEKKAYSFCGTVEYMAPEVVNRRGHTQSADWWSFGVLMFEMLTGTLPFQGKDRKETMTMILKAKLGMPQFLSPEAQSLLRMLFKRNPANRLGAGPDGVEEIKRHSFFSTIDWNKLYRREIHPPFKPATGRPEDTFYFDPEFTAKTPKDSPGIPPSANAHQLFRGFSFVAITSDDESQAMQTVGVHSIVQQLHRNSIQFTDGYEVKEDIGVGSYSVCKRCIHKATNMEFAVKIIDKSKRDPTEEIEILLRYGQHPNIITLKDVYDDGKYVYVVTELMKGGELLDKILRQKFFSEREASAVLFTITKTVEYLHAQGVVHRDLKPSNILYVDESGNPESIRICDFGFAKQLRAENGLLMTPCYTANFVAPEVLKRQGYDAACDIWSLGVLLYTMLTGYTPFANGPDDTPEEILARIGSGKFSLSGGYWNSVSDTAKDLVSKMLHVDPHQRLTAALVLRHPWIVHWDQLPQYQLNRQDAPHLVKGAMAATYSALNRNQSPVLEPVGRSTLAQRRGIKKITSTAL
Chain of Calcium/calmodulin-dependent protein kinase type II subunit delta (Q13557 whole entry, the tested form may be a part): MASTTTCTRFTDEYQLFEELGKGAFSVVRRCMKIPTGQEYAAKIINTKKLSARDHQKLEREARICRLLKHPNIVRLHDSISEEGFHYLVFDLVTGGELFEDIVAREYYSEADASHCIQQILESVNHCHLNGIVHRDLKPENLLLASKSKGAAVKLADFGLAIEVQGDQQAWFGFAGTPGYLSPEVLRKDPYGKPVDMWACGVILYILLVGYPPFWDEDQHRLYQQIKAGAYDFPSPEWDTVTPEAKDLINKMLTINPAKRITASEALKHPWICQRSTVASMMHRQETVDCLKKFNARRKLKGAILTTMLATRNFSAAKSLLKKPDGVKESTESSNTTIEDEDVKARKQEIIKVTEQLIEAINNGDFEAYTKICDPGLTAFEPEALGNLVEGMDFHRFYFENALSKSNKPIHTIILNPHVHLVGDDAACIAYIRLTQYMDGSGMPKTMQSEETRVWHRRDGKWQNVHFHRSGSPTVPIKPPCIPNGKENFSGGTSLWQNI
Chain of Mitogen-activated protein kinase kinase kinase 11 (Q16584 whole entry, looked up): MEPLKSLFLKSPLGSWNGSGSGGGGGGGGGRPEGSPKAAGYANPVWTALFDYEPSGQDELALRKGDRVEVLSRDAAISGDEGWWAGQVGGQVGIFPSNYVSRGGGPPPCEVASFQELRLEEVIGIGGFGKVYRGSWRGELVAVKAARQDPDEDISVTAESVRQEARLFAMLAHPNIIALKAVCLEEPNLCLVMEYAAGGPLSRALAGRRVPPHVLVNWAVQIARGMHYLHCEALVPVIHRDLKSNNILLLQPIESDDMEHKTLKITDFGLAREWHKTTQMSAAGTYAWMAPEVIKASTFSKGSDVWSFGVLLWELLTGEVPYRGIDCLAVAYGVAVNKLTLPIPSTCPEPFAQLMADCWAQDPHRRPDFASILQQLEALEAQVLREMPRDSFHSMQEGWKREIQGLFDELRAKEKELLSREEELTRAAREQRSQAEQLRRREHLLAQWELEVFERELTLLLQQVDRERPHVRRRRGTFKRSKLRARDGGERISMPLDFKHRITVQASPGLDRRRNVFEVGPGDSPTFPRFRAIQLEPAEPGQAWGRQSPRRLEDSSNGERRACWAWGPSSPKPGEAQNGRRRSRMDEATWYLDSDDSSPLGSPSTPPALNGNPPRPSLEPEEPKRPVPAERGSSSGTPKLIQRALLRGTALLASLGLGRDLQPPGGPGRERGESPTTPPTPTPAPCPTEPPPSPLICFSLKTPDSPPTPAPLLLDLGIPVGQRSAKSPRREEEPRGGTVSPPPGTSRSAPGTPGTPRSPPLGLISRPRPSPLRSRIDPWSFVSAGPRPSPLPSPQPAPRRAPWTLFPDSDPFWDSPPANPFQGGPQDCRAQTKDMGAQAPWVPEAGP
Chain of AMPK alpha1/alpha2 (P54646 whole entry, looked up, the tested form may be a part): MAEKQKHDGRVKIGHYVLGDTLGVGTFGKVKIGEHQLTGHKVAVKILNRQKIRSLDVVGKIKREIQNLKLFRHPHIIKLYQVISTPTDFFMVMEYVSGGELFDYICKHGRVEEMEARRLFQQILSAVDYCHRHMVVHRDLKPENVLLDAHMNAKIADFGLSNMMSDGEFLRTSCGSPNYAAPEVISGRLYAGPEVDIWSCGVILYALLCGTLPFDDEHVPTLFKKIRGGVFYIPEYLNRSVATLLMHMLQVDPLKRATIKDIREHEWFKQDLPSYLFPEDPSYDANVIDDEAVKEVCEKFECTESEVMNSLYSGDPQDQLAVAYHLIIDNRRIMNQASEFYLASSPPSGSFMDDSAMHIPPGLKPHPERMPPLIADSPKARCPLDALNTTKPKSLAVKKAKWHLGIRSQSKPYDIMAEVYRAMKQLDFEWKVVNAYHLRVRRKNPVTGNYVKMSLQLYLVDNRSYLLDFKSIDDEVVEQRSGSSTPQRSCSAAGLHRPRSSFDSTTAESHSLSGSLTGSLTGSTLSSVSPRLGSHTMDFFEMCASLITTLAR
Chain of AMPK alpha1/alpha2 (Q13131 whole entry, looked up, the tested form may be a part): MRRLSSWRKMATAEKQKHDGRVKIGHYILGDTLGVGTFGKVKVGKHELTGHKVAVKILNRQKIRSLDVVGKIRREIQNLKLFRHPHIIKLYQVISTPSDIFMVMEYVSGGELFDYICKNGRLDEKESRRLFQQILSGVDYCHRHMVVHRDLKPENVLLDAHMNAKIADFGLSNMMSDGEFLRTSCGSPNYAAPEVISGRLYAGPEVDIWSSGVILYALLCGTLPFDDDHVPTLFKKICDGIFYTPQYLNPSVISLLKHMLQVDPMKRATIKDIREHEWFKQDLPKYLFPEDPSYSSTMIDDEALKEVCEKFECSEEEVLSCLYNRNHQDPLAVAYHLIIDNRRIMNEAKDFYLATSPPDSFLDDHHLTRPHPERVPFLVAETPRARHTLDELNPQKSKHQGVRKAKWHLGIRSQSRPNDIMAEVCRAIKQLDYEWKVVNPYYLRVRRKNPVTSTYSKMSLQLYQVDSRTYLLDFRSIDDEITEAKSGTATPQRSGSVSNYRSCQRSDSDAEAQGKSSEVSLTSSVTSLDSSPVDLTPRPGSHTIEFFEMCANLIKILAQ
Chain of Serine/threonine-protein kinase 38-like (Q9Y2H1 whole entry): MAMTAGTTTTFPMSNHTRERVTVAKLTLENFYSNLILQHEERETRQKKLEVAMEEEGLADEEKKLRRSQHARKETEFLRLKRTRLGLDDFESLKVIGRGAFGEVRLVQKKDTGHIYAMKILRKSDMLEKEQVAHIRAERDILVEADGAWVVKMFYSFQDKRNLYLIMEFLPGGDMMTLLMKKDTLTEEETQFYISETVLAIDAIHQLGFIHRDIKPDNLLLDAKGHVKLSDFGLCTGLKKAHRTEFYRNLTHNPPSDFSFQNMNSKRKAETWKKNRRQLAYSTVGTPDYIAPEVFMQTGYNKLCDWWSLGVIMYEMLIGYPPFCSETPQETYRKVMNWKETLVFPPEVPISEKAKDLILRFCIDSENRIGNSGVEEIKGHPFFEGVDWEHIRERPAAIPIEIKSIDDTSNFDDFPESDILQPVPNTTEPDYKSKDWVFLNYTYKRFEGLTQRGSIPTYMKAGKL

`CCOc1cc(N2CCC(O)CC2)ccc1Nc1ncc2c(n1)N(C)c1ccccc1C(=O)N2C`: the inhibition in data set [1] was 32%; in data set [2] it was 17.9%; in data set [3], 82.2%; in [4], 5.3%; in data set [6], -4.3%; in data set [7], 17%. Besides, the inhibition is 38% in [8], -9.2% in data set [10] and 3.2% in data set [12]. Besides, the inhibition at 50 µM in data set [5] was -53.5%. This molecule gave an MRT in data set [9] of 2.2 h. The molecule also showed an IC50 in [11] greater than 50 µM.
